PAFAH2 FP inh = PAFAH2 enzyme inhibitors, primary screen, biochemical, fluorescence polarization, human | Platelet-activating factor acetylhydrolase 2, cytoplasmic (Homo sapiens), Q99487 | recombinant PAFAH2, FP-rhodamine activity probe | inhibition, % at 3.39 µM | 340,000 compounds, 0.99% hits | AID 492956, 2010;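 active = inhibition above the mean over all tested compounds plus 3 SD, cut at about 30% in these data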;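 note: inhibitors block probe labeling of enzyme so polarization drops; 0% = enzyme with DMSO and 100% = wells lacking PAFAH2 protein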
pPAFAH inh = pPAFAH enzyme inhibitors, primary screen, biochemical, fluorescence polarization, human; Platelet-activating factor acetylhydrolase (Homo sapiens), Q13093; recombinant pPAFAH, FP-rhodamine probe fluorescence polarization; inhibition, % at 3.39 µM; 330,000 compounds, 1.5% hits;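 active = inhibition above the mean inhibition across the screen plus 3 SD, cut at about 25% in these data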;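 note: inhibitors block binding of the rhodamine activity-based probe so polarization drops; 0% = enzyme with DMSO and 100% = wells lacking pPAFAH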
mABHD4 FP = ABHD4 inhibitors, primary screen, biochemical, fluorescence polarization, mouse; purified mABHD4, FP-Rh probe fluorescence polarization; inhibition, % at 8.92 µM; 370,000 compounds, 0.54% hits; AID 720543, 2013;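 active = inhibition exceeding the mean over every tested compound plus 3 SD, cut at about 30% in these data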;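 note: 0% = plate median of compound wells and 100% = S159A mutant with DMSO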
Target sequence (Q8VD66 whole entry, looked up): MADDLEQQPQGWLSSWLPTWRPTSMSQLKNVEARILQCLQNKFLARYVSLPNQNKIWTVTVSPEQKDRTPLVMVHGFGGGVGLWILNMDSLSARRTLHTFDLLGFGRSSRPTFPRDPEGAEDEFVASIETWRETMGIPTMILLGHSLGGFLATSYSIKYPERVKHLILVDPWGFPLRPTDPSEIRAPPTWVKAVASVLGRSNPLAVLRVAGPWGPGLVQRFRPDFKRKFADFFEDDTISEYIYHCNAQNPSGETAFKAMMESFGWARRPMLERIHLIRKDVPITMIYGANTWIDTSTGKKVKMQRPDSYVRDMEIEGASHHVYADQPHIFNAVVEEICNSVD
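Assay system: mouse ABHD4 enzyme, wild type / Also added: fluorescent activity-based probe FP-Rh / Doses: single nominal dose of 8.92 µM, 0.89% DMSO final / Timing: 45 min compound pre-incubation plus 60 min probe step, 25 °C / Signal: FP readout, ex 525 nm / em 598 nm / Control set: S159A mutant/DMSO as 100%, compound-well median as 0%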
PAFAH1B2 FP inh = PAFAH1B2 enzyme inhibitors, primary screen, biochemical, fluorescence polarization, human; inhibition, % at 3.39 µM; recombinant PAFAH1B2, FP-rhodamine activity probe; 340,000 compounds, 1.2% hits;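 active = inhibition above the mean of all tested compounds plus 3 SD, cut at about 24% in these data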;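 note: 0% = enzyme with DMSO and 100% = wells lacking PAFAH1B2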
Target sequence (P68402 whole entry, looked up): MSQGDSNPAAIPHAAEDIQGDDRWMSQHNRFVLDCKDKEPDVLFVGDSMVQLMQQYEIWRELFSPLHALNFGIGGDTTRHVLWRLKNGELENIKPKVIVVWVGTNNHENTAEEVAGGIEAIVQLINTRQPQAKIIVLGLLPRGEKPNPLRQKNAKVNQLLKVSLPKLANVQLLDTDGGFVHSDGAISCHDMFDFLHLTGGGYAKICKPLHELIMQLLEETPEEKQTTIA
HTRA1 inh = HTRA1 serine protease inhibitors, primary screen, biochemical, fluorescence polarization, HTS | recombinant HTRA1, FP-rhodamine activity-based probe | inhibition, % at 5.96 µM | Q92743 | 340,000 compounds, 0.5% hits; in the data active = inhibition above about 36%;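 note: 0% = enzyme with DMSO and 100% = wells lacking enzyme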
PAFAH1B3 inh = PAFAH1B3 enzyme inhibitors, primary screen, biochemical, fluorescence polarization, human; recombinant PAFAH1B3, FP-rhodamine probe; 340,000 compounds, 0.28% hits; inhibition, % at 3.39 µM; Platelet-activating factor acetylhydrolase IB subunit alpha1 (Homo sapiens), Q15102;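 active = inhibition above the screen-wide average of all tested compounds plus 3 SD, cut at about 25% in these data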;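 note: 0% = enzyme with DMSO only and 100% = wells lacking PAFAH1B3 protein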
PAFAH2 FP conf = PAFAH2 enzyme inhibitors, confirmation, biochemical, fluorescence polarization, human. inhibition, % at 3.39 µM. shares compounds with PAFAH2 FP inh. 2,300 compounds, 65% hits. recombinant PAFAH2, FP-rhodamine activity probe;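 active = mean inhibition over three repeats above a set limit taken from the earlier primary screen, cut at about 30% in these data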;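 note: inhibitor blocks binding of rhodamine activity probe so polarization falls; 0% = enzyme with DMSO and 100% = wells lacking PAFAH2 protein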
* hit, by the source's call; . = no result shown; + = active, no number. An excerpt weighted towards active compounds, which were near 2.8% of everything screened.

SMILES	PAFAH2 FP inh	pPAFAH inh	mABHD4 FP	PAFAH1B2 FP inh	HTRA1 inh	PAFAH1B3 inh	PAFAH2 FP conf
CCC[C@H]1[C@@H](OC(=O)NC2CCC2)CC[C@@]23CCCN2C(=O)CCC[C@@H]13	.	.	-1	.	.	.	.
COc1ccc(CN2C(=O)c3cccnc3C2=O)cc1S(=O)(=O)N1CCOc2ccc(Cl)cc21	30*	0	5	-1	-8	9	18
O=C(Nc1ccc(C(O)(C(F)(F)F)C(F)(F)F)cc1)c1ccc(Cl)cc1	.	.	-52	.	.	.	.
CCSc1nnc(NC(=O)c2cccc(S(=O)(=O)N(C)c3ccccc3)c2)s1	-3	1	-11	8	0	-2	.
Cc1ccc(C2CC(=O)N3CN(c4ccc(Br)cc4)CSC3=C2C#N)o1 (stereo unspecified)	32*	56*	9	4	11	6	9
CCOc1ncccc1C(=O)OCC(=O)NCc1cccs1	40*	15	0	3	4	6	27
Cc1c(Cl)cccc1N=C1SCCN1C(=O)CN1C(=O)NC2(CCCC2)C1=O	30*	13	0	7	-18	5	18
Cc1ccc(S(=O)(=O)N2CCOCC2)cc1NC(=O)COC(=O)c1cccc(Cl)c1Cl	41*	.	-13	3	-6	-1	27
CC(C)(C)c1ccc(/C=N/OCC(=O)NCc2ccccc2)cc1	5	5	-15	23	-23	-3	.
COc1ccc(NC(=O)N(C)C[C@H]2Oc3c(NS(=O)(=O)c4cccs4)cccc3C(=O)N([C@H](C)CO)C[C@@H]2C)cc1	0	-2	2	4	-2	10	.
COC(=O)[C@H](CC(C)C)N(CCCc1cn(Cc2ccccc2)nn1)S(=O)(=O)c1ccc(F)cc1Br	.	.	-3	.	.	.	.
Cc1c(C(=O)OCC(=O)NC2CCCCC2)oc2ccccc12	46*	16	-1	2	-4	10	48*
CC(=O)Nc1ccc(NC(=O)CC(C)n2ccnc2)cc1 (stereo unspecified)	+	3	-3	0	0	-3	5
COC(=O)[C@]12CCCCC=C1N(Cc1ccc(OC)cc1)C(=O)[C@@H]2CC(=O)NCc1cccs1	.	.	-2	.	.	.	.
COc1ccc(Br)c(C(=O)OCC(=O)NC2CCCCCC2)c1	77*	14	1	0	-1	7	60*
Cc1ccc(NC(=O)CSc2nc(C)cc(=O)[nH]2)c(C)c1	.	.	0	.	.	.	.
O=C(COC(=O)Cc1ccc(F)cc1)NC1CCCCCC1	20	.	-5	5	-1	3	.
CN(C(=O)COC(=O)/C=C/c1cccs1)C1CCCCC1	75*	2	5	0	-5	1	73*
Cc1ccc(Cn2cc(CN3CC=CS3(=O)=O)nn2)cc1	.	.	3	.	.	.	.
O=C(COC(=O)/C=C/c1cccs1)Nc1ccc(Cl)cc1F	52*	5	-1	4	-3	-1	58*
COC(=O)[C@]12C[C@H](CC(=O)NCC34CC5CC(CC(C5)C3)C4)C(=O)N(CCC3=CCCCC3)C1=C[C@H](C(C)C)O[C@@H]2C1CC1	.	.	4	.	.	.	.
CN(Cc1ccccc1)C(=O)c1ccco1	0	-3	1	2	-1	0	.
CC1CC1C(=O)OCC(=O)Nc1cccc(Br)c1 (stereo unspecified)	88*	.	1	3	-5	1	85*
CCOc1ccc(NC(=O)COC(=O)c2n[nH]c3ccccc23)cc1	62*	-3	-8	7	-13	13	37*
O=C(Nc1ccccc1C(=O)NCCc1ccccc1)c1cnccn1	32*	0	6	10	1	11	8
SMILES	PAFAH2 FP inh	pPAFAH inh	mABHD4 FP	PAFAH1B2 FP inh	HTRA1 inh	PAFAH1B3 inh	PAFAH2 FP conf
O=C(COC(=O)CCCN1C(=O)c2cccc3cccc(c23)C1=O)Nc1ccc(Cl)cc1	48*	6	2	0	-29	-13	29
O=C(COC(=O)c1ccc2ncsc2c1)NCc1ccc(F)cc1	51*	-3	1	3	1	7	34*
CCC(=O)N[C@H]1C[C@@H]2O[C@@H](CO)CC[C@@H]2O[C@@H]1CCc1ccc(-c2cccc(OC)c2)cc1	.	.	-6	.	.	.	.
Cc1ccc(NC(=O)COC(=O)CC2CC3CCC2C3)cc1S(=O)(=O)N1CCOCC1 (stereo unspecified)	69*	11	-21	5	-15	3	65*
O=C(COC(=O)C12CC3CC(CC(O)(C3)C1)C2)Nc1cccc(Br)c1	74*	.	-21	10	-5	8	69*
CCCCOc1cccc(C(=O)NCCc2ccccc2-c2ccccc2CCC(=O)NCc2ccccc2)c1	.	.	-2	.	.	.	.
CCOC(=O)C1=C(COC(=O)c2sccc2C)NC(=O)NC1C (stereo unspecified)	0	1	-24	7	1	12	.
COc1cccc(NC(=O)COC(=O)c2c(F)cccc2Cl)c1	61*	6	-10	4	-2	4	59*
CC(C)(C)C(=O)OC/C(N)=N/OC(=O)c1ccccc1	44*	7	8	4	-5	12	71*
CC(=O)Nc1ccc(C(=O)OCC(=O)Nc2ccccc2F)cc1	69*	-2	-5	2	-5	1	70*
O=C(COC(=O)/C=C/c1ccc(OC(F)F)cc1)Nc1cccc(S(=O)(=O)N2CCOCC2)c1	53*	2	-15	-2	-13	9	40*
Cc1ccc2nc(-c3ccccc3C)oc(=O)c2c1	65*	4	0	-2	-23	3	45*
C[C@H](CO)N1C[C@H](C)[C@@H](CN(C)S(=O)(=O)c2cn(C)cn2)Oc2ccc(NS(=O)(=O)c3ccccc3)cc2C1=O	-5	4	0	-3	3	2	.
O=C(O)c1ccccc1NSc1ccccc1[N+](=O)[O-]	37*	13	9	4	-8	6	26
CC(=O)Oc1cc2c(s1)CCN(C(C(=O)C1CC1)c1ccccc1F)C2 (stereo unspecified)	.	.	10	.	.	.	.
CCOC(=O)[C@]12CCCC=C1N(Cc1ccc(OC)cc1)C(=O)[C@@H]2CC(=O)N1CCCCC1	.	.	4	.	.	.	.
O=C(COC(=O)c1ccc(O)cc1)NCC1COc2ccccc2O1 (stereo unspecified)	32*	3	3	-3	-1	4	27
